Assay results: ChEMBL document CHEMBL2331168, “Anticonvulsant evaluation of aminoalkanol derivatives of 2- and 4-methylxanthone” (Bioorg Med Chem, 2013)
Activity calls are given as the source filed them.

Experiments:
Mus musculus [1] = assay: Neurotoxicity in albino mouse assessed as minimal motor impairment at 30 mg/kg, ip after 0.5 hrs by rotorod test; type: toxicity, organism-based; set-up: dose 30 mg/kg, route intraperitoneal; conditions: in vivo
Outline: (§1)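 Male albino mice (Carworth Farms No. 1) were dosed ip with suspensions in 0.5% methylcellulose and put on a 1 in. knurled rod rotating at 6 rpm at set times after dosing. Neurotoxicity meant failure to stay on the rod for at least 1 min in each of three trials. Scored as impaired/tested.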

Mus musculus [2] = assay: Anticonvulsant activity in albino mouse assessed as protection against subcutaneous pentetrazole-induced seizures at 30 mg/kg, ip after 0.5 hrs; type: functional, organism-based; set-up: dose 30 mg/kg
Outline: (§2)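 Male albino mice (Carworth Farms No. 1) received compound ip in 0.5% methylcellulose, then pentetrazole 85 mg/kg sc in 0.9% NaCl at 0.5 or 4 h. Mice were watched for at least 30 min. Protection meant no threshold seizure, defined as a single clonic spasm lasting at least 5 s. Scored as protected/tested.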

Mus musculus [3] = assay: Anticonvulsant activity in ip dosed albino mouse assessed as protection against maximal electroshock-induced seizures after 1 hr; type: functional
Outline: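 ED50, with 95% confidence intervals, was the ip dose protecting 50% of mice in the MES test. It was measured at the stated post-dose time in male albino mice given suspensions in 0.5% methylcellulose. MES used 60 Hz, 50 mA, 0.2 s corneal stimulation, and the endpoint was abolition of hindlimb tonic extension.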

Mus musculus [4] = organism: Mus musculus; assay: Protective index, ratio TD50 for albino mouse to ED50 for albino mouse by maximal electroshock-induced seizure test after 1 hr; type: functional
Outline: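 Protective index was calculated as mouse ip TD50 (rotorod) divided by mouse ip MES ED50, both obtained by quantitative dose-response testing at the stated post-dose time.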

Rattus norvegicus [5] = assay: Anticonvulsant activity in Sprague-Dawley rat assessed as protection against maximal electroshock-induced seizures at 30 mg/kg, po after 4 hrs; type: functional, organism-based; set-up: dose 30 mg/kg
Outline: (§3)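 Male Sprague-Dawley rats dosed orally at 30 mg/kg and tested at 0.25, 0.5, 1, 2 and 4 h. Seizures were induced by 60 Hz alternating current at 150 mA for 0.2 s through corneal electrodes, after a drop of 0.9% NaCl in each eye. Protection meant abolition of hindlimb tonic extension. Reported as protected/tested, usually 4 rats per time point.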

Rattus norvegicus [6] = assay: Neurotoxicity in Sprague-Dawley rat assessed as minimal motor impairment at 30 mg/kg, po after 2 hrs by rotorod test; conditions: in vivo
Rattus norvegicus [7] = assay: Neurotoxicity in Sprague-Dawley rat assessed as minimal motor impairment at 30 mg/kg, po after 0.25 hrs by rotorod test; conditions: in vivo
Mus musculus [8] = assay: Anticonvulsant activity in albino mouse assessed as protection against maximal electroshock-induced seizures at 300 mg/kg, ip after 0.5 hrs; type: functional, organism-based; set-up: dose 300 mg/kg
Outline: (§4)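 Male albino mice (Carworth Farms No. 1) were given the compound ip as a suspension in 0.5% methylcellulose at 3–300 mg/kg. MES testing was at 0.5 and 4 h, sometimes also at 0.25 and 1 h. Current was 60 Hz, 50 mA, 0.2 s via corneal electrodes, with saline eye drops. Protection meant no hindlimb tonic extension, scored as protected/tested.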

Mus musculus [9] = assay: Neurotoxicity in albino mouse assessed as minimal motor impairment at 100 mg/kg, ip after 4 hrs by rotorod test; type: toxicity, organism-based; set-up: dose 100 mg/kg, route intraperitoneal; conditions: in vivo; outline: as §1
Mus musculus [10] = assay: Anticonvulsant activity in albino mouse assessed as protection against maximal electroshock-induced seizures at 30 mg/kg, ip after 4 hrs; type: functional, organism-based; set-up: dose 30 mg/kg; outline: as §4
Rattus norvegicus [11] = assay: Neurotoxicity in Sprague-Dawley rat assessed as minimal motor impairment at 30 mg/kg, po after 4 hrs by rotorod test; conditions: in vivo
Mus musculus [12] = assay: Neurotoxicity in albino mouse assessed as minimal motor impairment at 300 mg/kg, ip after 0.5 hrs by rotorod test; type: toxicity, organism-based; set-up: dose 300 mg/kg, route intraperitoneal; conditions: in vivo; outline: as §1
Mus musculus [13] = assay: Anticonvulsant activity in albino mouse assessed as protection against maximal electroshock-induced seizures at 300 mg/kg, ip after 4 hrs; type: functional, organism-based; set-up: dose 300 mg/kg; outline: as §4
Mus musculus [14] = assay: Anticonvulsant activity in albino mouse assessed as protection against subcutaneous pentetrazole-induced seizures at 30 mg/kg, ip after 4 hrs; type: functional, organism-based; set-up: dose 30 mg/kg; outline: as §2
Mus musculus [15] = assay: Anticonvulsant activity in albino mouse assessed as protection against subcutaneous pentetrazole-induced seizures at 100 mg/kg, ip after 4 hrs; type: functional, organism-based; set-up: dose 100 mg/kg; outline: as §2
Mus musculus [16] = assay: Anticonvulsant activity in albino mouse assessed as protection against subcutaneous pentetrazole-induced seizures at 300 mg/kg, ip after 0.5 hrs; type: functional, organism-based; set-up: dose 300 mg/kg; outline: as §2
Mus musculus [17] = assay: Anticonvulsant activity in albino mouse assessed as protection against maximal electroshock-induced seizures at 30 mg/kg, ip after 0.5 hrs; type: functional, organism-based; set-up: dose 30 mg/kg; outline: as §4
Rattus norvegicus [18] = assay: Neurotoxicity in Sprague-Dawley rat assessed as minimal motor impairment at 30 mg/kg, po after 0.5 hrs by rotorod test; conditions: in vivo
Rattus norvegicus [19] = assay: Neurotoxicity in Sprague-Dawley rat assessed as minimal motor impairment at 30 mg/kg, po after 1 hr by rotorod test; conditions: in vivo
Mus musculus [20] = assay: Neurotoxicity in albino mouse assessed as minimal motor impairment at 100 mg/kg, ip after 0.5 hrs by rotorod test; type: toxicity, organism-based; set-up: dose 100 mg/kg, route intraperitoneal; conditions: in vivo; outline: as §1
[21] = Neurotoxicity in ip dosed albino mouse assessed as minimal motor impairment after 2 hrs by rotorod test; type: toxicity, organism-based; conditions: in vivo
Outline: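 TD50, with 95% confidence intervals, was the ip dose causing neurotoxicity in 50% of male albino mice. Deficit was judged on the rotorod: a 1 in. knurled rod at 6 rpm, where failure to hold on for 1 min in each of three trials counted as deficit. Read at the stated time after dosing.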

Mus musculus [22] = assay: Neurotoxicity in albino mouse assessed as minimal motor impairment at 30 mg/kg, ip after 4 hrs by rotorod test; type: toxicity, organism-based; set-up: dose 30 mg/kg, route intraperitoneal; conditions: in vivo; outline: as §1
Mus musculus [23] = assay: Anticonvulsant activity in ip dosed albino mouse assessed as protection against subcutaneous pentetrazole-induced seizures after 2 hrs; type: functional
Mus musculus [24] = assay: Anticonvulsant activity in albino mouse assessed as protection against subcutaneous pentetrazole-induced seizures at 300 mg/kg, ip after 4 hrs; type: functional, organism-based; set-up: dose 300 mg/kg; outline: as §2
Mus musculus [25] = assay: Protective index, ratio TD50 for albino mouse to ED50 for albino mouse by subcutaneous pentetrazole-induced seizure test after 2 hrs; type: functional
Rattus norvegicus [26] = assay: Anticonvulsant activity in Sprague-Dawley rat assessed as protection against maximal electroshock-induced seizures at 30 mg/kg, po after 1 hr; type: functional, organism-based; set-up: dose 30 mg/kg; outline: as §3
Mus musculus [27] = assay: Anticonvulsant activity in albino mouse assessed as protection against subcutaneous pentetrazole-induced seizures at 100 mg/kg, ip after 0.5 hrs; type: functional, organism-based; set-up: dose 100 mg/kg; outline: as §2
Rattus norvegicus [28] = assay: Anticonvulsant activity in Sprague-Dawley rat assessed as protection against maximal electroshock-induced seizures at 30 mg/kg, po after 2 hrs; type: functional, organism-based; set-up: dose 30 mg/kg; outline: as §3
Mus musculus [29] = assay: Neurotoxicity in albino mouse assessed as minimal motor impairment at 300 mg/kg, ip after 4 hrs by rotorod test; type: toxicity, organism-based; set-up: dose 300 mg/kg, route intraperitoneal; conditions: in vivo; outline: as §1
Mus musculus [30] = assay: Anticonvulsant activity in albino mouse assessed as protection against maximal electroshock-induced seizures at 100 mg/kg, ip after 4 hrs; type: functional, organism-based; set-up: dose 100 mg/kg; outline: as §4
Mus musculus [31] = assay: Anticonvulsant activity in albino mouse assessed as protection against maximal electroshock-induced seizures at 100 mg/kg, ip after 1 hr; type: functional, organism-based; set-up: dose 100 mg/kg; outline: as §4
Mus musculus [32] = assay: Anticonvulsant activity in albino mouse assessed as protection against maximal electroshock-induced seizures at 100 mg/kg, ip after 0.5 hrs; type: functional, organism-based; set-up: dose 100 mg/kg; outline: as §4
Mus musculus [33] = assay: Neurotoxicity in albino mouse assessed as minimal motor impairment at 100 mg/kg, ip after 0.25 hrs by rotorod test; type: toxicity, organism-based; set-up: dose 100 mg/kg, route intraperitoneal; conditions: in vivo; outline: as §1
Rattus norvegicus [34] = assay: Anticonvulsant activity in Sprague-Dawley rat assessed as protection against maximal electroshock-induced seizures at 30 mg/kg, po after 0.5 hrs; type: functional, organism-based; set-up: dose 30 mg/kg; outline: as §3
Rattus norvegicus [35] = assay: Anticonvulsant activity in Sprague-Dawley rat assessed as protection against maximal electroshock-induced seizures at 30 mg/kg, po after 0.25 hrs; type: functional, organism-based; set-up: dose 30 mg/kg; outline: as §3

Row | Structure (SMILES) | Activity (Mus musculus [1]) | Activity (Mus musculus [2]) | Activity (Rattus norvegicus [5]) | Activity (Rattus norvegicus [6]) | Activity (Rattus norvegicus [7]) | Activity (Mus musculus [8]) | Activity (Mus musculus [9]) | Activity (Mus musculus [10]) | Activity (Rattus norvegicus [11]) | Activity (Mus musculus [12]) | Activity (Mus musculus [13]) | Activity (Mus musculus [14]) | Activity (Mus musculus [15]) | Activity (Mus musculus [16]) | Activity (Mus musculus [17]) | Activity (Rattus norvegicus [18]) | Activity (Rattus norvegicus [19]) | Activity (Mus musculus [27]) | Activity (Mus musculus [29]) | Activity (Mus musculus [30]) | other results
1 | C[C@@H](CO)NCc1ccc2oc3ccc(Cl)cc3c(=O)c2c1 | Non-toxic | inactive | inactive | Non-toxic | Non-toxic | inactive | Non-toxic | inactive | Non-toxic | Non-toxic | Active | inactive | inactive | inactive | inactive | Non-toxic | Non-toxic | inactive | Non-toxic | Active | ED50 (Mus musculus [3]): 79.7 mg/kg; Ratio TD50/ED50 (Mus musculus [4]): 3.93; Activity (Mus musculus [20]): Non-toxic; TD50 at 2 h [21]: 313 mg/kg; Activity (Mus musculus [22]): Non-toxic; ED50 (Mus musculus [23]): > 375 mg/kg; Activity (Mus musculus [24]): inactive; Ratio TD50/ED50 (Mus musculus [25]): <0.84; Activity (Rattus norvegicus [26]): inactive; Activity (Rattus norvegicus [28]): inactive
2 | CC(C)(CO)NCc1ccc2oc3ccc(Cl)cc3c(=O)c2c1 | Non-toxic | inactive | – | – | – | Active | Non-toxic | inactive | – | – | Active | inactive | inactive | inactive | inactive | – | – | inactive | Non-toxic | inactive | Activity (Mus musculus [31]): inactive; Activity (Mus musculus [32]): inactive; Activity (Mus musculus [33]): Non-toxic; Activity (Mus musculus [24]): inactive
3 | CCC(CO)NCc1cccc2c(=O)c3ccc(OC)cc3oc12 (racemic) | Non-toxic | inactive | inactive | Non-toxic | Non-toxic | Active | Non-toxic | inactive | Non-toxic | Toxic | – | inactive | inactive | – | inactive | Non-toxic | Non-toxic | inactive | Toxic | inactive | Activity (Mus musculus [20]): Toxic; Activity (Mus musculus [32]): Active; Activity (Rattus norvegicus [34]): inactive; Activity (Rattus norvegicus [35]): inactive; Activity (Mus musculus [22]): Non-toxic; Activity (Rattus norvegicus [26]): inactive; Activity (Rattus norvegicus [28]): inactive
